Compounds with a hit are over-represented: about 2.8% of the library has one in this group of screens.
PAFAH1B2 FP inh: PAFAH1B2 (human) inhibition; 1.2% of 340,000 active; inhibition, % at 3.39 µM; recombinant PAFAH1B2, FP-rhodamine activity probe, fluorescence polarization;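 active = inhibition above the mean of all tested compounds plus 3 SD, cut at about 24% in these data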;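 also: 0% = enzyme with DMSO and 100% = wells lacking PAFAH1B2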
Target sequence (P68402 whole entry, looked up): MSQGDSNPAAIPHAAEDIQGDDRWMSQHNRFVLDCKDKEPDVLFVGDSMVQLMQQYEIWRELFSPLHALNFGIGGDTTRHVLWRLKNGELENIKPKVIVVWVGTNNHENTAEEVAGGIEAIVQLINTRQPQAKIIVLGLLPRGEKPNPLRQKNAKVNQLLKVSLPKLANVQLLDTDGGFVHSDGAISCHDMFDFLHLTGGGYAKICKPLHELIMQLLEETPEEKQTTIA
pPAFAH inh: pPAFAH (human) enzyme inhibition. inhibition, % at 3.39 µM. Q13093. 1.5% of 330,000 active. AID 463082. recombinant pPAFAH, FP-rhodamine probe fluorescence polarization;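 active = inhibition above the mean inhibition across the screen plus 3 SD, cut at about 25% in these data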;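 also: inhibitors block binding of the rhodamine activity-based probe so polarization drops; 0% = enzyme with DMSO and 100% = wells lacking pPAFAH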
PAFAH2 FP inh: PAFAH2 (human) inhibition; recombinant PAFAH2, FP-rhodamine activity probe, fluorescence polarization; inhibition, % at 3.39 µM; 0.99% of 340,000 active;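 active = inhibition above the mean over all tested compounds plus 3 SD, cut at about 30% in these data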;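 also: inhibitors block probe labeling of enzyme so polarization drops; 0% = enzyme with DMSO and 100% = wells lacking PAFAH2 protein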
HTRA1 inh: blocks human HTRA1 serine peptidase. Q92743. recombinant HTRA1, FP-rhodamine activity-based probe, fluorescence polarization. inhibition, % at 5.96 µM. 0.5% of 340,000 active. AID 504803; in the data active = inhibition above about 36%;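 also: 0% = enzyme with DMSO and 100% = wells lacking enzyme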
Target sequence (Q92743 whole entry, looked up): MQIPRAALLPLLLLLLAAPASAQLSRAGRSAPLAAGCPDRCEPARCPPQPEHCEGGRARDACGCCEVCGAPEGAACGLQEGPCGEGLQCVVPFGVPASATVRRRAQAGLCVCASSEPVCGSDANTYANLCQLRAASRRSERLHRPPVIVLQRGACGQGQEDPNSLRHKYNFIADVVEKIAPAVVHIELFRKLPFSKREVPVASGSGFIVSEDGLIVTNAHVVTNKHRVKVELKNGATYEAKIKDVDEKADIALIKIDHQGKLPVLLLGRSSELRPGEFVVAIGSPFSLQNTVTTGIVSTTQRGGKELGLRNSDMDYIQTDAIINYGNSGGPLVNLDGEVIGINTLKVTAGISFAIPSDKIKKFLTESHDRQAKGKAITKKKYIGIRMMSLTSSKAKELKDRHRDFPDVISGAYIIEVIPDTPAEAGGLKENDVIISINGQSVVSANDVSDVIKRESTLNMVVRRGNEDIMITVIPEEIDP
mABHD4 FP: inhibitors of mouse ABHD4 | Q8VD66 | purified mABHD4, FP-Rh probe fluorescence polarization | inhibition, % at 8.92 µM | 0.54% of 370,000 active | AID 720543;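 active = inhibition exceeding the mean over every tested compound plus 3 SD, cut at about 30% in these data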;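 also: 0% = plate median of compound wells and 100% = S159A mutant with DMSO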
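system = mouse ABHD4 enzyme, wild type | medium = HEPES pH 7.0, NaCl, Pluronic buffer | also added = FP-Rh probe | incubation = Enzyme–compound pre-incubation 45 min, then probe 60 min, both 25 °C | technique = fluorescence polarization, excitation 525 nm, emission 598 nm, BODIPY TMR filters | controls = S159A mutant high control, sample median low control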
PAFAH1B3 inh: blocks human PAF acetylhydrolase 1B catalytic subunit 3; Q15102; AID 492972; recombinant PAFAH1B3, FP-rhodamine probe, fluorescence polarization; inhibition, % at 3.39 µM; 0.28% of 340,000 active;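 active = inhibition above the screen-wide average of all tested compounds plus 3 SD, cut at about 25% in these data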;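 also: 0% = enzyme with DMSO only and 100% = wells lacking PAFAH1B3 protein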
* = called active by the depositor; . = not tested or not shown.

SMILES	PAFAH1B2 FP inh	pPAFAH inh	PAFAH2 FP inh	HTRA1 inh	mABHD4 FP	PAFAH1B3 inh
O=C1C=C(N2CCCCC2)c2ccccc2C1=O	.	11.3	.	.	16.7	.
CC(C)(C)c1ccc(-c2nnc3n2N=C(c2ccc4ccccc4c2)CS3)cc1	.	.	.	.	-10.8	.
COc1ccc2c(c1)O/C(=C\c1ccccc1C)C2=O	2.2	27.2*	-8.4	-23.9	-4.9	3.8
CO[C@H]([C@H](C)/C=C/N(C)C=O)[C@@H](C)C(=O)CC[C@H](C)[C@H](O)[C@H](C)[C@H]1OC(=O)/C=C/C(C)=C/C[C@H](O)C[C@@H]2C=CC[C@@H](C[C@H](OC)[C@@H](CO)[C@@H](OC)C[C@@H](OC)[C@@H]1C)O2	.	.	.	.	0.9	.
CCOC(=O)[C@@]12CCCC=C1N(CCc1ccc(Cl)cc1)C(=O)[C@H]2CC(=O)N1CCSCC1	.	.	.	.	-1.0	.
COc1ccc(O)c(C(c2c(C)[nH][nH]c2=O)c2c(C)[nH][nH]c2=O)c1	26.7*	3.9	11.3	22.6	11.0	38.0*
CNC(=S)N(Cc1ccc(OC)cc1)C1CC(=O)N(c2ccc(Cl)cc2)C1=O (stereo not drawn)	32.8*	3.2	1.2	-18.3	-27.0	-3.0
CC(C)(C)c1ccc(-c2nnc(SCC(=O)Nc3ccc(S(=O)(=O)Nc4nccs4)cc3)n2Cc2ccco2)cc1	.	.	.	.	-52.5	.
CCn1c(SCC(=O)N/N=C/C=C\c2ccco2)nc2ccccc21	-3.5	24.9*	4.7	2.2	10.8	-5.7
CN1CCN(c2cc(N3CCN(C(=O)c4ccco4)CC3)c3c4c(onc24)-c2ccccc2C3=O)CC1	9.1	10.8	4.8	63.1*	.	8.8
Cc1cc(C)cc(OC[C@@H](O)CN2CCC(C(O)(c3ccccc3)c3ccccc3)CC2)c1	.	.	.	.	9.8	.
C/C(CC(=O)Nc1ccc2ccccc2c1)=N\NC(=O)c1cnccn1	5.1	-1.4	2.3	-7.0	-16.0	8.8
Cc1ccc(OCCNC(=O)CCc2nc3sc4c(c3c(=O)[nH]2)CCCC4)cc1	27.4*	18.5	-0.5	-16.3	-0.5	6.0
C[C@H]1COc2cccc(N3CCSCC3)c2S(=O)(=O)N1C	.	.	.	.	4.0	.
Cc1n[nH]c(=S)n1/N=C/c1ccc(OCc2ccc(Cl)cc2)cc1	28.2*	4.6	9.5	-13.2	-3.2	5.8
Cc1cc2[nH]c(=O)c(=O)[nH]c2cc1S(=O)(=O)N1CCC(C)CC1	25.0*	5.1	3.2	7.3	5.9	6.8
Nn1c(SCc2cccc3ccccc23)nnc1-c1cc(-c2ccc(Cl)cc2)n[nH]1	.	.	.	.	0.2	.
COc1ccc(-c2cc(C(F)(F)F)nc(S(C)(=O)=O)n2)cc1	-5.1	29.4*	-1.5	-34.5	-6.3	0.1
Cc1ccc(C)c(NC(=O)CNS(=O)(=O)c2ccc3[nH]c(=O)oc3c2)c1	.	.	.	.	7.7	.
CCOC(=O)c1c(-c2ccc(OC)cc2)oc2ccc(O)cc12	-0.1	31.4*	-2.2	-35.0	-6.0	-6.5
CCOC(=O)C1CCN(c2cc3c(cc2NC(=O)c2ccccc2OCC)n(C)c(=O)n3C)CC1	6.8	31.2*	12.6	6.3	-5.0	4.7
Oc1ccccc1-c1csc(-c2ccccc2)n1	6.5	-0.7	-1.0	-24.3	-14.2	-0.6
CCOc1ccc(N2CSC3=C(C#N)C(c4ccco4)CC(=O)N3C2)cc1 (stereo not drawn)	-4.7	47.7*	6.5	1.7	19.4	4.9
COc1ccccc1Nc1nc(-c2ccc3c(c2)NC(=O)CO3)cs1	0.5	20.6	-1.5	1.2	19.1	19.8
Cc1nn(CCC(=O)NNC(=O)Nc2ccccc2)c(C)c1[N+](=O)[O-]	.	.	.	.	2.3	.
SMILES	PAFAH1B2 FP inh	pPAFAH inh	PAFAH2 FP inh	HTRA1 inh	mABHD4 FP	PAFAH1B3 inh
COc1ccc(-n2cc(-c3ccccc3)c3c(NCCOCCO)ncnc32)cc1	-0.3	28.2*	-8.5	1.4	-0.5	6.4
CCCCCn1nnnc1C1(C)CCSCC(=O)N1Cc1ccco1 (stereo not drawn)	.	.	.	.	-2.6	.
CN(c1ccccc1)S(=O)(=O)c1cccc(NC(=O)CSc2ncn[nH]2)c1	24.9*	2.0	4.1	-8.9	-6.7	-1.3
O=C(COc1coc(CN2CCc3ccccc3C2)cc1=O)Nc1cccc(Cl)c1	3.6	17.9	16.6	-12.4	-1.7	5.8
O=S(=O)(O)c1cc(O)c2cc(Nc3ccccc3)ccc2c1	26.0*	.	41.6*	27.3	65.5*	43.2*
Cc1ccccc1Cn1c(NC2CCCC2)nc2c1c(=O)[nH]c(=O)n2C	1.5	32.8*	4.9	2.7	2.0	2.7
COC(=O)C1CN(CC(C)C)CCS(=O)(=O)N1Cc1ccc(C(F)(F)F)cc1 (stereo not drawn)	.	.	.	.	-8.5	.
Cc1nnc(NC(=O)C2CC(=O)N(c3ccc4c(c3)OCCO4)C2)s1 (stereo not drawn)	7.6	5.3	6.1	2.8	0.6	2.2
CCCCN(C)C(=O)CNc1nnnn1-c1ccccc1	.	.	.	.	2.9	.
Cn1cnc(S(=O)(=O)N2CCN(c3ccc(Cl)cc3)CC2)c1	28.4*	-0.5	1.5	-1.9	-7.1	13.4
Cc1nc(S/C(=C/c2ccc(-c3ccc(C(=O)O)cc3)o2)C(=O)O)n[nH]1	0.8	32.8*	14.5	1.0	21.6	20.3
c1ccc(-n2c(SCc3cccc4ccccc34)nnc2-c2ccncc2)cc1	.	.	.	.	-5.9	.
CCCCCCNC(=O)C1CSCCS(=O)(=O)N1Cc1ccc(C)cc1 (stereo not drawn)	.	.	.	.	-5.5	.
O=C(NCCc1c[nH]c2ccccc12)[C@H](Cc1c[nH]c2ccccc12)NC1(C(=O)NC2CCCCC2)CCCCCCC1	.	.	.	.	-1.0	.
CCCCCCSC1=C(C#N)C(c2ccc(C)o2)CC(=O)N1 (stereo not drawn)	5.3	25.4*	18.3	-13.8	9.7	10.1
Cc1ccc(S(=O)(=O)NCCCc2ccc3c(c2)[C@]2(CCC[C@@H](OCc4ccccc4)[C@@H]2NC(=O)CCc2ccccc2)C(=O)N3Cc2ccccc2)cc1	.	.	.	.	-2.9	.
O=C(CSc1nc2ccccc2o1)c1cc2ccccc2oc1=O	3.7	25.6*	-3.0	-4.1	19.4	7.4
c1coc(-c2nnc3n2N=C(c2ccc4c(c2)OCO4)CS3)c1	.	.	.	.	0.6	.
Nn1c(-c2ccco2)n[nH]c1=S	-2.8	-0.2	-1.6	-2.0	-3.2	5.9
CC(C)Oc1ccc(Oc2ccc(C#C[C@H](C)N3C(=O)c4ccccc4C3=O)cc2)cn1	.	.	.	.	-5.0	.
CCOc1ccc(/C=C2\CCCc3c2nc2ccccc2c3C(=O)O)cc1OC	5.9	16.0	19.0	14.1	.	27.6*
CN(C)/C=C(\C=O)c1onc(-c2ccccc2Cl)c1C#N	-1.6	4.2	32.8*	-18.4	5.3	2.8
Cc1ccc(CS/C(Nc2ccccc2C)=C(\C#N)C(=O)NCc2ccco2)c(C)c1	-1.7	28.2*	-10.5	-43.3	-12.8	1.0
Cc1nc(N2CCN(C(=O)C3CC3)CC2)c2c3c(sc2n1)CC(C)CC3 (stereo not drawn)	.	.	.	.	-3.0	.
